Calls of active or inactive are those of the source. The calls are words filed in the database; no cut-off is given here.
Tests used:
HL-60 [1] = test: Effect on human HL60 cells assessed as fold change in ZNF79 gene expression at 1.085 uM incubated for 6 hrs by microarray-based method; assay type: functional
HL-60 [2] = test: Induction of cell cycle arrest in human HL60 cells assessed as accumulation of cells at G0/G1 phase at EC50 incubated for 12 hrs by PI staining based flow cytometric analysis (reference value: 56.3%); assay type: functional
HL-60 [3] = test: Induction of differentiation in human HL60 cells assessed as increase in CD11b positive cells incubated for 48 hrs by 7-AAD staining-based flow cytometric analysis; assay type: functional, cell-based
Outline: (§1)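 Vitamin D3 at 100 nM and ATRA at 2 μM served as positive controls. Stained with APC anti-CD11b and PE anti-CD14 for 30 min at 4 °C, then 7-AAD.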

HL-60 [4] = test: Induction of differentiation in human HL60 cells assessed as increase in CD14 positive cells incubated for 48 hrs by 7-AAD staining-based flow cytometric analysis; assay type: functional, cell-based; outline: as §1
HL-60 [5] = test: Induction of cell cycle arrest in human HL60 cells assessed as accumulation of cells at S phase at EC50 incubated for 12 hrs by PI staining based flow cytometric analysis (reference value: 19.0%); assay type: functional
RS4-11 [6] = test: Induction of apoptosis in human RS4:11 cells assessed as accumulation of cells at G2 phase at 300 nM incubated for 18 hrs in presence of PARP antibody by immunofluorescent staining based flow cytometric analysis relative to control; assay type: functional
Outline: (§2)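 RS4;11 cells treated with 300 nM or DMSO vehicle for 18 h, then pulsed with 10 μM BrdU for 1 h. Harvested cells immunostained for BrdU/PI (cell cycle), γH2AX (DNA damage) and PARP (apoptosis). Multicolor flow cytometry gated G1, sub-G2-like, G2/M and sub-G0/G1 populations.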

HL-60 [7] = test: Effect on human HL60 cells assessed as increase in p53 protein expression at 300 nM incubated for 15 to 360 mins by Western blot analysis; assay type: functional, cell-based
Outline: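 Leukemia cells (RS4;11, CEM, HL60) treated with 300 nM for 0, 15, 30, 60 and 360 min. Western blotting for β-tubulin and p53, with lamin B1 as loading control and chemiluminescent detection.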

HL-60 [8] = test: Effect on human HL60 cells assessed as fold change in SPATA7 gene expression at 1.085 uM incubated for 6 hrs by microarray-based method; assay type: functional
Outline: (§3)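 HL60 cells were treated in triplicate with 1.085 µM or vehicle for 6 h. Total RNA was extracted with on-column DNase treatment and profiled on expression arrays.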

HL-60 [9] = test: Effect on human HL60 cells assessed as fold change in FOXJ2 gene expression at 1.085 uM incubated for 6 hrs by microarray-based method; assay type: functional; outline: as §3
HL-60 [10] = test: Effect on human HL60 cells assessed as fold change in NMNAT1 gene expression at 1.085 uM incubated for 6 hrs by microarray-based method; assay type: functional; outline: as §3
HL-60 [11] = test: Effect on human HL60 cells assessed as fold change in PPP1R1A gene expression at 1.085 uM incubated for 6 hrs by microarray-based method; assay type: functional; outline: as §3
HL-60 [12] = test: Effect on human HL60 cells assessed as fold change in INSIG1 gene expression at 1.085 uM incubated for 6 hrs by microarray-based method; assay type: functional; outline: as §3
HL-60 [13] = test: Effect on human HL60 cells assessed as fold change in SPRY1 gene expression at 1.085 uM incubated for 6 hrs by microarray-based method; assay type: functional; outline: as §3
HL-60 [14] = test: Induction of cell cycle arrest in human HL60 cells assessed as accumulation of cells at G2/M phase at EC50 by PI staining based flow cytometric analysis; assay type: functional; settings: TDE = time-dependent effect
HL-60 [15] = test: Effect on human HL60 cells assessed as fold change in ANKRD36 gene expression at 1.085 uM incubated for 6 hrs by microarray-based method; assay type: functional; outline: as §3
RS4-11 [16] = test: Induction of DNA damage in human RS4:11 cells assessed as accumulation of cells at G1 phase at 300 nM incubated for 18 hrs in presence of H2AX antibody by immunofluorescent staining based flow cytometric analysis relative to control; assay type: functional; outline: as §2
HL-60 [17] = test: Effect on human HL60 cells assessed as fold change in SPATA31A1 gene expression at 1.085 uM incubated for 6 hrs by microarray-based method; assay type: functional; outline: as §3
HL-60 [18] = test: Effect on human HL60 cells assessed as fold change in TM2D3 gene expression at 1.085 uM incubated for 6 hrs by microarray-based method; assay type: functional; outline: as §3
RS4-11 [19] = test: Induction of apoptosis in human RS4:11 cells assessed as accumulation of cells at G1 phase at 300 nM incubated for 18 hrs in presence of PARP antibody by immunofluorescent staining based flow cytometric analysis relative to control; assay type: functional; outline: as §2
Tubulin (Homo sapiens) = Tubulin (Homo sapiens) (UniProt P68371+Q9H4B7+P0DPH7+P68366+Q13509+Q71U36+P04350+Q3ZCM7+P07437+P68363+Q9BQE3+Q6PEY2+Q13885+Q9BVA1+Q9BUF5); test: Induction of microtubule network depolymerization in human HeLa cells assessed as fragmented centrosomal material at 500 nM incubated for 18 hrs by DAPI staining based fluorescence microscopic method; assay type: cell-based
Outline: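 HeLa cells (100,000/mL) cultured overnight on glass-bottom dishes, then exposed to 500 nM or 1 μM, or DMSO, for 18 h. Permeabilized (0.5% Triton X-100) and fixed (3.7% formaldehyde). Stained overnight at 4 °C with anti-β-tubulin, then Alexa Fluor 647 secondary for 1 h at room temperature, and DAPI 1 μg/mL for 10 min. Examined by fluorescence microscopy.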

HL-60 [20] = test: Effect on human HL60 cells assessed as fold change in CELF2 gene expression at 1.085 uM incubated for 6 hrs by microarray-based method; assay type: functional; outline: as §3
RS4-11 [21] = test: Induction of apoptosis in human RS4:11 cells at 300 nM incubated for 18 hrs by Annexin V-FITC/propidium iodide staining-based flow cytometric analysis; assay type: functional, cell-based
Outline: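 CEM, HL60 or RS4;11 cells (5×10^5) treated with 300 nM or vehicle for 18 h. Stained with FITC-Annexin V in binding buffer for 15 min at 37 °C, then PI (5 μg/mL) for 3 min. Analyzed by flow cytometry.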

HL-60 [22] = test: Induction of cell cycle arrest in human HL60 cells assessed as accumulation of cells at G0/G1 phase at EC50 incubated for 18 hrs by PI staining based flow cytometric analysis (reference value: 56.3%); assay type: functional
HL-60 [23] = test: Effect on human HL60 cells assessed as fold change in LILRA5 gene expression at 1.085 uM incubated for 6 hrs by microarray-based method; assay type: functional; outline: as §3
HL-60 [24] = test: Effect on human HL60 cells assessed as fold change in USP24 gene expression at 1.085 uM incubated for 6 hrs by microarray-based method; assay type: functional
HL-60 [25] = test: Effect on human HL60 cells assessed as fold change in FBXO25 gene expression at 1.085 uM incubated for 6 hrs by microarray-based method; assay type: functional; outline: as §3
HL-60 [26] = test: Effect on human HL60 cells assessed as fold change in IPO13 gene expression at 1.085 uM incubated for 6 hrs by microarray-based method; assay type: functional; outline: as §3
HL-60 [27] = test: Effect on human HL60 cells assessed as fold change in GBP3 gene expression at 1.085 uM incubated for 6 hrs by microarray-based method; assay type: functional; outline: as §3

Activity (Tubulin (Homo sapiens)): Active
SMILES: COC(=O)c1[nH]c2cc(OC)ccc2c1-c1ccc(C(F)(F)F)cc1
fold change (FC) (HL-60 [1]): -1.88
Activity (HL-60 [2]): 20.8%
Activity (HL-60 [3]): Dose-dependent effect
Activity (HL-60 [4]): Dose-dependent effect
Activity (HL-60 [5]): 19.1%
Activity (RS4-11 [6]): 1.5%
Activity (HL-60 [7]): Active
fold change (FC) (HL-60 [8]): 1.56
fold change (FC) (HL-60 [9]): 1.62
fold change (FC) (HL-60 [10]): 1.5
fold change (FC) (HL-60 [11]): -1.7
fold change (FC) (HL-60 [12]): -1.64
fold change (FC) (HL-60 [13]): -1.5
Activity (HL-60 [14]): Tde
fold change (FC) (HL-60 [15]): 1.54
Activity (RS4-11 [16]): 6.9%
fold change (FC) (HL-60 [17]): -1.61
fold change (FC) (HL-60 [18]): -1.65
Activity (RS4-11 [19]): 7%
fold change (FC) (HL-60 [20]): 1.56
Activity (RS4-11 [21]): Active
Activity (HL-60 [22]): 10.6%
fold change (FC) (HL-60 [23]): -1.64
fold change (FC) (HL-60 [24]): 1.74
fold change (FC) (HL-60 [25]): 1.71
fold change (FC) (HL-60 [26]): 1.8
fold change (FC) (HL-60 [27]): -1.62
